This note sets out measurements from ChEMBL document CHEMBL3585244, “Click Chemistry in Lead Optimization of Boronic Acids as β-Lactamase Inhibitors” (J Med Chem, 2015).

Assay [1] in a line: Inhibition of beta-lactamase PDC-3 (unknown origin) expressed in Escherichia coli DH10B assessed as cefotaxime MIC at 4 ug/ml by agar dilution method. The procedure, abridged: (§1)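 MICs by cation-adjusted Mueller-Hinton agar dilution following CLSI standards. E. coli DH10B carried blaPDC-3 (from P. aeruginosa 18SH) or blaP99 subcloned in pBC SK(-). Cefotaxime was varied from 0 to 64 µg/ml, with boronate held constant at 4 µg/ml.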

The nature of assay [2]: Inhibition of beta-lactamase P99 (unknown origin) expressed in Escherichia coli DH10B assessed as cefotaxime MIC at 4 ug/ml by agar dilution method. The procedure, abridged:
as §1
On the technique in general: In agar dilution, organisms are placed on agar that contains the substance at set levels.

Assay [3] in a line: (§2) Inhibition of Enterobacter cloacae beta-lactamase P99 expressed in Escherichia coli AS226-51 incubated for 5 mins before nitrocefin substrate addition by spectrophotometry. The procedure, abridged:
(§3)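 P99 expressed from pCS980 in E. coli AS226-51, grown in SOB with kanamycin at 37 °C and induced with 0.5 mM IPTG at A600 0.6. Purified by preparative isoelectric focusing, gel filtration and cation exchange. Inhibitor preincubated with enzyme for 5 min in 10 mM PBS pH 7.4 at room temperature. […] Ki = IC50/(1+[S]/Km).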

The test system of a further assay is Enterobacter cloacae. The assay is described as §2. To be noted: TDE = time-dependent effect. The procedure, abridged:
as §3

The nature of assay [4]: (§4) Inhibition of Pseudomonas aeruginosa beta-lactamase PDC3 expressed in Escherichia coli BL21 (DE3) RP CodonPlus incubated for 5 mins before nitrocefin substrate addition by spectrophotometry. The procedure, abridged:
(§5)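 PDC-3 from P. aeruginosa 18SH subcloned in pET 24a, expressed in E. coli BL21(DE3) RP CodonPlus (37 °C, 0.5 mM IPTG at A600 0.6), purified by isoelectric focusing and FPLC.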

A further assay has as its system Pseudomonas aeruginosa. Described as §4. Particulars: TDE = time-dependent effect. The procedure, abridged: as §5
Assay [5] relates to Escherichia coli. The assay can be described thus: Potentiation of cefotaxime-induced antimicrobial effect against wild type Escherichia coli DH10B assessed as cefotaxime MIC at 4 ug/ml by agar dilution method. It is filed as functional.
Assay [6] deals with Escherichia coli. As to the kind of experiment: Antimicrobial activity against wild type Escherichia coli DH10B by agar dilution method. It is filed as functional. The procedure, abridged: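 MICs by cation-adjusted Mueller-Hinton agar dilution following CLSI standards. The E. coli DH10B host carried no β-lactamase gene.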
Assay [7] deals with Escherichia coli. The assay can be described thus: Antimicrobial activity against wild type Escherichia coli DH10B producing beta-lactamase P99 by agar dilution method. In kind it is functional. The procedure, abridged: (§6)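 E. coli DH10B carrying bla genes in pBC SK(-) vector; MICs in µg/mL by agar dilution on cation-adjusted Mueller-Hinton agar per CLSI standards.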
For assay [8], the system named is Escherichia coli. The assay can be described thus: Antimicrobial activity against wild type Escherichia coli DH10B producing beta-lactamase PDC3 by agar dilution method. It is filed as functional. The procedure, abridged:
as §6

≈ marks a conversion by molar mass, not a printed value. Where only a bound is given, the exact number is not on record here.

On to `O=C(Cc1cccs1)N[C@@H](Cn1cc(-c2cccc(C(=O)O)c2)nn1)B(O)O`, for which the MIC was 1 µg/mL in assay [1], 4 µg/mL in assay [2] and less than 0.125 µg/mL with Escherichia coli [5]. For the same compound, the IC50 stood at 84 nM in [3] and 67 nM in assay [4]. The values for the Ki in assay [3] and in [4] were 14 nM and 8 nM, respectively. The inhibition result in the assay on Enterobacter cloacae is “tde”. The time-dependent effect result with Pseudomonas aeruginosa was “tde”.

For `CC(=O)N[C@@H](Cn1cc(-c2ccccc2)nn1)B(O)O`, the 50% inhibitory concentration (IC50) stood at 13200 nM in [3] and 9300 nM in assay [4]. The inhibition entry with Enterobacter cloacae is “tde”. The time-dependent effect entry in the assay on Pseudomonas aeruginosa was “tde”.

`O=C(Cc1cccs1)NCB(O)O`: the MIC in assay [1] was 2 µg/mL; in [2], 2 µg/mL; in the assay on Escherichia coli [5], less than 0.125 µg/mL. Further, the figures for the IC50 in assay [3] and in assay [4] were 2700 nM and 3300 nM, respectively. In addition, the Ki turned out to be 450 nM in [3] and 411 nM in [4]. The inhibition result in the assay with Enterobacter cloacae was “tde”. Further, in the assay on Pseudomonas aeruginosa, the time-dependent effect result was “tde”.

Regarding `O=C(Cc1cccs1)N[C@@H](Cc1cccc(C(=O)O)c1)B(O)O`, the MIC in assay [1] was 4 µg/mL; in assay [2], 4 µg/mL; in the assay on Escherichia coli [5], less than 0.125 µg/mL. Further, the IC50 in assay [3] was 100 nM; in assay [4], 150 nM. Further, the values for the Ki in assay [3] and in [4] were 15 nM and 13 nM, respectively. Besides, the inhibition result in the assay on Enterobacter cloacae is “tde”. Also, in the assay on Pseudomonas aeruginosa, the time-dependent effect result is “tde”.

On to `O=C(Cc1ccccc1)N[C@@H](Cn1cc(-c2cccc(C(=O)O)c2)nn1)B(O)O`, for which the IC50 in [3] came out at 110 nM; in assay [4], 120 nM. In the assay with Enterobacter cloacae, the inhibition result is “tde”. In addition, the time-dependent effect entry with Pseudomonas aeruginosa is “tde”.

Take `CC(=O)N[C@@H](Cn1cc(C(C)(C)O)nn1)B(O)O`: the values for the IC50 in assay [3] and in assay [4] were 71000 nM and 18400 nM, respectively. Further, the inhibition result in the assay with Enterobacter cloacae was “tde”. For the same compound, the time-dependent effect entry with Pseudomonas aeruginosa is “tde”.

Regarding `Nc1cccc(-c2cn(C[C@H](NC(=O)Cc3cccs3)B(O)O)nn2)c1`, the IC50 was 360 nM in assay [3] and 280 nM in assay [4]. For the same compound, the inhibition result in the assay with Enterobacter cloacae was “tde”. For the same compound, the time-dependent effect entry in the assay with Pseudomonas aeruginosa is “tde”.

With `O=C(Cc1ccccc1)N[C@@H](Cn1cc(C(=O)O)nn1)B(O)O`, the IC50 amounted to 110 nM in [3] and 230 nM in assay [4]. Further, the inhibition entry in the assay with Enterobacter cloacae is “tde”. Moreover, in the assay with Pseudomonas aeruginosa, the time-dependent effect result was “tde”.

`O=C(Cc1cccs1)N[C@@H](Cn1cc(C(=O)O)nn1)B(O)O`: the MIC was 0.5 µg/mL in [1], 2 µg/mL in [2] and less than 0.125 µg/mL with Escherichia coli [5]. Besides, the values for the IC50 in assay [3] and in assay [4] were 140 nM and 35 nM, respectively. For the same compound, the Ki in [3] is 23 nM; in assay [4], 4 nM. The inhibition result in the assay with Enterobacter cloacae was “tde”. The time-dependent effect result in the assay on Pseudomonas aeruginosa is “tde”.

On to `CC(=O)N[C@@H](Cn1cc(C(=O)O)nn1)B(O)O`, for which the IC50 in [3] was 27100 nM; in assay [4], 5000 nM. In addition, in the assay with Enterobacter cloacae, the inhibition entry was “tde”. Further, the time-dependent effect result with Pseudomonas aeruginosa was “tde”.

Consider `Nc1cccc(-c2cn(C[C@H](NC(=O)Cc3ccccc3)B(O)O)nn2)c1`, for which the IC50 in assay [3] came to 600 nM; in assay [4], 400 nM. Besides, in the assay on Enterobacter cloacae, the inhibition result is “tde”. In addition, the time-dependent effect entry in the assay with Pseudomonas aeruginosa was “tde”.

Regarding `O=C(Cc1ccccc1)N[C@@H](Cn1cc(-c2ccccc2)nn1)B(O)O`, the figures for the half-inhibitory concentration (IC50) in [3] and in [4] were 150 nM and 300 nM, respectively. For the same compound, the inhibition result in the assay on Enterobacter cloacae is “tde”. Further, the time-dependent effect entry with Pseudomonas aeruginosa is “tde”.

Turning to `O=C(Cc1cccs1)N[C@@H](Cn1ccnn1)B(O)O`, in assay [3], the 50% inhibitory concentration (IC50) was determined as 800 nM and the inhibition constant Ki is 134 nM. Moreover, in the assay on Enterobacter cloacae, the inhibition entry was “tde”. In addition, in assay [4], inhibition was half-maximal at 1300 nM (IC50) and the inhibition constant (Ki) stood at 164 nM. Also, the time-dependent effect result in the assay with Pseudomonas aeruginosa was “tde”.

In the case of `CO/N=C(\C(=O)N[C@@H]1C(=O)N2C(C(=O)O)=C(COC(C)=O)CS[C@H]12)c1csc(N)n1` [CEFOTAXIME], the MIC against Escherichia coli [6] was less than 0.125 µg/mL; in the assay on Escherichia coli [7], 16 µg/mL (≈ 35.1 µM); in the assay on Escherichia coli [8] it was 16 µg/mL (≈ 35.1 µM).

With `O=C(Cc1cccs1)N[C@@H](Cn1cc(-c2ccccc2)nn1)B(O)O`, the IC50 in [3] was determined as 320 nM; in assay [4], 300 nM. Further, the inhibition entry in the assay with Enterobacter cloacae was “tde”. The time-dependent effect entry in the assay on Pseudomonas aeruginosa was “tde”.

`CC(C)(O)c1cn(C[C@H](NC(=O)Cc2ccccc2)B(O)O)nn1`: the IC50 worked out at 660 nM in [3] and 1180 nM in assay [4]. Besides, the inhibition entry in the assay on Enterobacter cloacae was “tde”. Besides, the time-dependent effect entry with Pseudomonas aeruginosa was “tde”.

For `CC(C)(O)c1cn(C[C@H](NC(=O)Cc2cccs2)B(O)O)nn1`, the IC50 in assay [3] stood at 420 nM; in [4], 250 nM. For the same compound, the inhibition result with Enterobacter cloacae is “tde”. Further, the time-dependent effect result in the assay with Pseudomonas aeruginosa is “tde”.

The term IC50 denotes the midpoint of a concentration-inhibition curve. A higher IC50 goes with a need for much substance. The Ki is the equilibrium dissociation constant of an inhibitor or competing ligand from its target. Lower therefore signals tighter binding.
